Data on 167 variants can be found in the RNAGym collection of RNA variant scans (doi:10.1126/science.aae0568).

The chains are these.
B1: tRNA (parent)
chain: GUUCCGUUGGCGUAAUGGUAACGCGUCUCCCUCCUAAGGAGAAGACUGCGGGUUCGAGUCCCGUACGGAACG

This sample holds only a part of the variants without activity.

The variants in this series derive from B1. The series is described as follows: yeast fitness relative to wild type (ratio to wild type); higher = fitter; tRNA-Arg(CCU), competitive growth, 37 C, YPD. In outline: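 A pool of Saccharomyces cerevisiae strains, each with a tRNA-Arg(CCU) gene variant at the native genomic locus, was competed in YPD at 37°C for 24 hours across six parallel replicates. The variants had been chemically synthesised at a 3% per-site mutation rate over 69 sites, and gene amplicons before and after competition were read by 100-nucleotide paired-end sequencing. Darwinian fitness relative to wild type rested on changes in genotype frequencies. Genotypes required ≥ 100 starting reads, and estimates < 0.5 were set to 0.5.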
For the variant A14U C22A, the yeast fitness is 0.668.
The figure for A14G C30A A42G G44A is 0.569.
Take A14G C34U C49A C60U: the yeast fitness came to 0.512.
The figure for A14U A15G C34G C61U A70C is not above 0.5.
As for A14C U28A A42U U54A, the yeast fitness is not above 0.5.
As for A14U A42G, the figure is 0.529; as for A14U A42U, 0.652; as for A14C U47C, 0.79.
Take A14G U26A C27G: the yeast fitness is not above 0.5.
Take A14G A57C: the yeast fitness came to 0.555.
Turning to A14G A20G A42U, the yeast fitness came to 0.696.
Take A14G G18A C22G C49A: the yeast fitness is not above 0.5.
As for A14G G56U A65U G68C, the figure is not above 0.5.
The figure for A14U A57C U59A is 0.703; for A14U A21U it is 0.547.
The figure for A14U A21C is 0.705; for A14G C62U it is 0.937; for A14G C24U A43U A65C it is not above 0.5.
Consider A14U A45C U47C C55U A65C A69C, for which the yeast fitness was not above 0.5.
For the variant A14G G39A, the yeast fitness is 0.751.
Turning to A14G A36G A45U, the yeast fitness was determined as 0.534.
A14G C24U G56A: the yeast fitness came out at 0.813.
For A14G A42U G44C U54A, the yeast fitness was not above 0.5.
Take A14G A43G G52C U53C G63C: the yeast fitness was not above 0.5.
As to A14G C30A C46U G52C C66U, the yeast fitness was not above 0.5.
The figure for A14U A15G C55G C61G is 0.637; for A14G C27G U54C it is not above 0.5; for A14G U16G G18C U59A A65U it is not above 0.5.
For A14G C55U A65G, the yeast fitness worked out at 0.513.
Take A14G C27G C34G A37U U64A: the yeast fitness came out at 0.667.
Regarding A14U A40G A45U G56A, the yeast fitness was not above 0.5.
For A14C U28A C61G A69G, the yeast fitness was not above 0.5.
The figure for A14C U19G C31G C33U A42G U64C A65G A69C is not above 0.5.
Regarding A14U A15C A40G U47C G56C G67C, the yeast fitness is not above 0.5.
Regarding A14C U19G G44C C62G, the yeast fitness was not above 0.5.
The figure for A14G A21G is 0.989; for A14G A21C it is 0.866.
On to A14G A15G U35C, for which the yeast fitness was 0.572.
As for A14G G38A, the figure is 0.799; as for A14G C46U G50C G51A C55U A57U C62G A70U, not above 0.5; as for A14U A40U U54A C55U U64C, not above 0.5.
As for A14G A21C G63C, the figure is 0.546.
The figure for A14G A20C C31G A45U G48C is not above 0.5; for A14U A45C G56A it is 0.581.
A14G A15U: the yeast fitness was 0.704.
As for A14G C33U G63A, the figure is 0.614; as for A14U A21U G67C, 0.596.
Regarding A14G C34G A43C U47C, the yeast fitness came to 0.533.
For A14G U19A C27G U28A C34A A36G A43G, the yeast fitness was 0.608.
The figure for A14G G48C is 0.701; for A14G A21C C30G C55G it is 0.533.
As for A14G A15C C46A A69U, the figure is not above 0.5; as for A14G C33G A70U, 0.545; as for A14G C31U G68A, 0.568.
A14U A21C C22U C33G A45G C46G G52C: the yeast fitness was not above 0.5.
Take A14G C31U U35C A40G A65U: the yeast fitness was not above 0.5.
In the case of A14G U26G A43C G68A, the yeast fitness is not above 0.5.
As for A14G G50U G67C, the figure is not above 0.5; as for A14U A20C A37C C49G, not above 0.5.
As for A14G C61G, the figure is 0.721.
For the variant A14G C24G C66U, the yeast fitness was not above 0.5.
As for A14G U32A, the figure is 0.554.
In the case of A14U, the yeast fitness came out at 0.667.
Take A14G: the yeast fitness worked out at 0.796.
The figure for A14U A43C U54A is not above 0.5.
As for A14G U35A G56A C66U, the figure is not above 0.5.
On to A14G U19A C27U C34U C66U, for which the yeast fitness is not above 0.5.
Take A14G U32C C55U: the yeast fitness is not above 0.5.
On to A14G G52A, for which the yeast fitness stood at 0.631.
Turning to A14U A36C U53C A69C, the yeast fitness is not above 0.5.
As to A14G G23C A70U, the yeast fitness stood at 0.564.
The figure for A14G U35G C55A G63A is not above 0.5; for A14G C22U C24U A65C it is not above 0.5; for A14U A15U C49U G56C it is not above 0.5.
Regarding A14G A36C A57C G68A, the yeast fitness was not above 0.5.
As for A14G C55G A57C, the figure is 0.598.
Consider A14C U35C A69U, for which the yeast fitness is not above 0.5.
A14G U19A A20G A40U: the yeast fitness is not above 0.5.
For the variant A14G A42G G48C, the yeast fitness came to 0.568.
With A14G A43G, the yeast fitness was determined as 0.932.
As for A14G A15G A45U C66U, the figure is 0.619; as for A14G C27U U28C, 0.541.
As to A14G C30U G39A C60G, the yeast fitness is not above 0.5.
As for A14G U32G A45G A69U, the figure is not above 0.5; as for A14G C46U, 0.886.
As for A14G C31U A37G A45C A70G, the figure is not above 0.5; as for A14G C24G C31U, not above 0.5.
For the variant A14G G18A C55U, the yeast fitness is not above 0.5.
In the case of A14G C29U, the yeast fitness turned out to be 0.988.
For the variant A14G C22A C27A C29U A42C G63C, the yeast fitness is not above 0.5.
The figure for A14G G58C C66A is not above 0.5; for A14G C29U G52C it is not above 0.5; for A14G A42G C46G it is 0.517.
The figure for A14G C55A A57U G58C A69U is not above 0.5; for A14G U19C G68A it is 0.559; for A14G A15U G39U C61U it is not above 0.5.
Regarding A14G A37G, the yeast fitness is 0.718.
With A14G A43C A45G, the yeast fitness stood at 0.585.
The figure for A14C U59C is 0.687; for A14U A37C C46U C61G it is not above 0.5.
As for A14G A43G C60U C62U A70C, the figure is not above 0.5; as for A14G C31U G58C G68A, not above 0.5; as for A14G G23A U64G A69U, not above 0.5.
As to A14G C24U C55U G67C, the yeast fitness is not above 0.5.
The figure for A14C U32G G58A A65C is 0.645; for A14G A37C G56A it is not above 0.5; for A14G G25A C30A it is 0.563.
As for A14G G58A, the yeast fitness was found to be 0.836.
As for A14G A42C G50A A70C, the figure is 0.593.
The figure for A14G A45U C61U is 0.665.
On to A14G C31G A37G, for which the yeast fitness is not above 0.5.
As to A14U A37U U47C, the yeast fitness is not above 0.5.
The figure for A14U A37U U47A is 0.632; for A14U A40U U54A A70G it is 0.568.
The figure for A14G G67A is 0.821; for A14G C30U it is 0.81.
The figure for A14U A37G G44C A45C G50A C55G is 0.594.
A14G A36U A65G: the yeast fitness was not above 0.5.
As for A14G C34G A43C G58U A65U, the figure is not above 0.5; as for A14U A43G, 0.537; as for A14U A45C C49U A65C, not above 0.5.
The figure for A14G A21U U47G C49G G56C is not above 0.5; for A14C U19G U59C A69G it is not above 0.5; for A14G G48A C62A it is 0.65.
A14U A21G C29G U59A: the yeast fitness was not above 0.5.
On to A14G C22A C27G A42U, for which the yeast fitness was not above 0.5.
The figure for A14G U26G A37U A45U G51A A65C is not above 0.5.
For A14G A45G C61A, the yeast fitness was not above 0.5.
For A14G G41A A70G, the yeast fitness came to 0.638.
As for A14G C22A C27A C29U A42C A70C, the figure is not above 0.5; as for A14U A70U, 0.713; as for A14G G18C C60A C66U, not above 0.5.
As for A14G U26G, the figure is 0.81; as for A14U A15C C31G A43U, 0.627.
As for A14G C22U C34U U54C C55A, the figure is not above 0.5; as for A14U A42U C49U C61U C66U, not above 0.5.
With A14G C24A, the yeast fitness worked out at 0.666.
As for A14G C24U A65U, the figure is 0.54; as for A14U A15G C34G, not above 0.5; as for A14G C49G A69U A70C, 0.618.
The figure for A14G A45G G50A is not above 0.5; for A14G G23U G58A it is not above 0.5.
For A14G C27A C49G U53A C62A, the yeast fitness was not above 0.5.
As for A14G G18C C30G G52C C61A, the figure is not above 0.5; as for A14G C27U U47A C62U, 0.566; as for A14G C30A C34A A43C C60G C62A, not above 0.5.
The figure for A14G C22U A70C is not above 0.5; for A14G C22U C34U U35A C55A it is not above 0.5; for A14C U28C A40G C55A A57C C62U it is not above 0.5.
On to A14G U64C, for which the yeast fitness stood at 0.924.
For the variant A14G U19C C60G, the yeast fitness was not above 0.5.
The figure for A14G C29U A37G A65G is not above 0.5; for A14C U26A C29U C49U C62G G68C it is 0.519.
Turning to A14G G41C C46A, the yeast fitness stood at 0.791.
The figure for A14C U35C is 0.695.
The figure for A14G C49G G56C is not above 0.5; for A14G C29U G39A C49U G56C it is not above 0.5.
The figure for A14G U28C G67A is 0.534.
As to A14G A36U A37G C46A G48A, the yeast fitness was not above 0.5.
Take A14G U26C A37G C61U G68A: the yeast fitness is not above 0.5.
The figure for A14G A42U C62U A70C is not above 0.5; for A14G C29G C31U A70G it is not above 0.5.
As for A14G C29G C31U A70C, the figure is 0.51.
For the variant A14G A65C, the yeast fitness was 0.903.
The figure for A14G A65U is 0.737; for A14G A15G C33G C34U A43C C49G C61G C66U A69U it is not above 0.5; for A14G G25A A36G A42U G68C it is 0.576.
